Data set [1] has as its target T1, 4,4'-diapophytoene synthase (Staphylococcus aureus) (UniProt A9JQL9).
T1 sequence (whole entry): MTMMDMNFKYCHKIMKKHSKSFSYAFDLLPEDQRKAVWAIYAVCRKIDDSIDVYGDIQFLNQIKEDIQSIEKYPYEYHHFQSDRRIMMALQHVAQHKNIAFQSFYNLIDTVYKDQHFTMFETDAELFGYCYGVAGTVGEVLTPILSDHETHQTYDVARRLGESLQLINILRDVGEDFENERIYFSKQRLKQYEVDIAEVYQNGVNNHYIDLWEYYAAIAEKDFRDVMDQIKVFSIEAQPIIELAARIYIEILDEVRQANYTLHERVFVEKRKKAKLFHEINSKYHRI
Briefly: Inhibition of CrtM in Methicillin-resistant Staphylococcus aureus assessed as inhibition of staphyloxanthin production by measuring reduction in 4,4'-diaponeurosporene level at 1/4XMIC measured after 24 hrs by spectroscopic analysis. An outline of the steps:
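Cells pelleted, PBS-washed, extracted overnight in methanol at 37 °C. Supernatant absorbance read at 462 nm (staphyloxanthin), 286 nm (4,4′-diapophytoene), 435 nm (4,4′-diaponeurosporene) or 455 nm (4,4′-diaponeurosporenic acid). % inhibition = (control − treated)/control × 100.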

For data set [2], the system named is Staphylococcus aureus. Briefly: Bactericidal activity against clinically isolated Staphylococcus aureus RBRJ010 assessed as inhibition of bacterial growth measured after 48 hrs by agar plate method. The format is functional. In a few lines:
(§1)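 MBC: 10 μL from wells showing no INT colour change after broth microdilution subcultured on drug-free Mueller Hinton agar, 48 h at 37 °C aerobically; lowest concentration with no visible growth taken as MBC (μM). Triplicate.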

The nature of data set [3]: Toxicity against Galleria mellonella assessed as metabolic activity of larva at 20 mg/kg measured every 12 hrs for 120 hrs. The format is organism-based. As to conditions: in vivo. In a few lines:
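Uninfected Galleria mellonella larvae (0.2–0.4 g, ten per group) given 20 mg kg−1 compound, alongside untreated, PBS and PBS + 2% DMSO vehicle controls; held at 37 °C and checked every 12 h for 120 h. Larvae that turned black and gave no response to stimulus counted dead; percentage survival recorded.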

Data set [4] has as its system Staphylococcus aureus. Nature of the data set: Anti-biofilm activity against Methicillin-resistant Staphylococcus aureus assessed as interruption in well organized and aggregated biofilm at 1/2 to 2X MIC measured after 48 hrs by scanning electron microscopy. The format is functional, organism-based.
Data set [5] relates to Staphylococcus aureus. Nature of the data set: Anti-biofilm activity against Methicillin-resistant Staphylococcus aureus assessed as reduction in biofilm formation at 1/2XMIC measured after 48 hrs by crystal violet staining based analysis. The format is functional. In a few lines: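 Non-adherent cells washed off with water, stained with 0.5% crystal violet 30 min at 25 °C, dye eluted with 95% ethanol, OD 545 nm. Reported as % reduction versus untreated control. Triplicate.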

The subject of data set [6] is Staphylococcus epidermidis. Briefly: Bactericidal activity against Staphylococcus epidermidis MTCC 435 assessed as inhibition of bacterial growth measured after 48 hrs by agar plate method. The format is functional. In a few lines:
as §1

Data set [7] relates to Staphylococcus aureus. Nature of the data set: Anti-biofilm activity against Methicillin-resistant Staphylococcus aureus assessed as biofilm substrate coverage at 2XMIC measured after 48 hrs by crystal violet staining based phase contrast microscopy (reference value: 81.43+/-3.57%). The format is functional.
Data set [8] concerns Staphylococcus aureus. Briefly: Antibacterial activity against Methicillin-resistant Staphylococcus aureus infected in Galleria mellonella assessed as larva's survival rate at 5 to 10 mg/kg measured after 24 to 48 hrs. The format is functional. As to conditions: dose 5-10 mg/kg, time 24-48 hrs. In a few lines:
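Galleria mellonella larvae (0.2–0.4 g, 10 per group) injected in the last proleg with MRSA at 5 × 10^8 ± 0.2 cells per larva, then given 2.5, 5 or 10 mg kg−1. Controls: untreated, PBS, and PBS + 2% DMSO vehicle. Held at 37 °C and checked every 12 h; larvae that were black and unresponsive counted dead. Bacterial burden by CFU at 0, 24 and 48 h.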

The test system of another data set is Acinetobacter baumannii. Briefly: Antibacterial activity against clinically isolated Acinetobacter baumannii RBRJ027 assessed as inhibition of bacterial growth at 50 uM measured after 48 hrs by agar well diffusion method. The format is functional. The settings on record: read-out: IZ. Background: Agar diffusion results depend on both activity and mobility in agar.

Data set [9] has as its system Staphylococcus aureus. Briefly: Anti-biofilm activity against Methicillin-resistant Staphylococcus aureus assessed as biofilm substrate coverage at 1XMIC measured after 48 hrs by crystal violet staining based phase contrast microscopy (reference value: 81.43+/-3.57%). The format is functional.

Converted amounts (≈) assume the structure as drawn. The source made the active and inactive calls. No cut-off for these calls is given here.

As a reminder, the inhibition is the percentage by which the read-out fell short of the control. The MBC is the lowest tested concentration that kills the bacteria rather than only halting them. Consider `Cc1ccc(C(C)C)c(OCc2cn(CCCN3C(=O)C(=O)c4ccccc43)nn2)c1`, for which, in data set [1], the inhibition is 85%. Besides, the MBC in the data set with Staphylococcus aureus [2] is 3.9 µM (≈ 1.63 µg/mL); in data set [6], 7.8 µM (≈ 3.26 µg/mL). In addition, the Activity entry was “Non-Toxic” in data set [3], 1.83% in the data set on Staphylococcus aureus [7], 90% in the data set on Staphylococcus aureus [8] and 5.11% with Staphylococcus aureus [9]. Moreover, the outcome with Staphylococcus aureus [4] was Active. For the same molecule, the “inhibition (INH)” value with Staphylococcus aureus [5] was found to be 78.43%. In the data set on Acinetobacter baumannii, the zone of inhibition at 50 µM was found to be 18.3 mm.

These data come from ChEMBL document CHEMBL5357047, “The development of thymol-isatin hybrids as broad-spectrum antibacterial agents with potent anti-MRSA activity” (RSC Med Chem, 2024).
